Inhibition data for 82 compounds are collected here from PubChem BioAssay AID624466 (The Scripps Research Institute Molecular Screening Center, 2012).

About 5,400 (1.5%) of roughly 360,000 compounds were called active. For the sample, actives were picked, then their nearest neighbours and some compounds at random. Values without a mark were called inactive.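 Rule for the calls: active = inhibition above a per-plate cutoff, the mean inhibition of test compounds on that plate plus 3 SD (cut at about 49% in these data); inactive = the rest.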

In this test the target is Trace amine-associated receptor 1 (Homo sapiens) (UniProt Q96RJ0). The test can be described thus: blockers of beta-PEA-driven TAAR1 calcium signal – Fluo-8 calcium fluorescence, CHO RD-HGA16 cells, primary screen (AID 624466).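 Note: 0% = DMSO plus EC80 beta-PEA response and 100% = DMSO alone without agonist.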 To be noted: CHO RD-HGA16 TAAR1, Fluo-8 calcium fluorescence, antagonist; at 3 µM; hits give high values. The method, boiled down: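 Assay system: CHO-derived RD-HGA16 cells stably expressing human TAAR1 plus Gα16. Timing: 140 s kinetic read after compound, 140 s after agonist. Technique: kinetic Fluo-8 calcium fluorescence measurement. Measure: % inhibition of agonist calcium response.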
Sequence of Trace amine-associated receptor 1 (Homo sapiens) (Q96RJ0 whole entry, looked up): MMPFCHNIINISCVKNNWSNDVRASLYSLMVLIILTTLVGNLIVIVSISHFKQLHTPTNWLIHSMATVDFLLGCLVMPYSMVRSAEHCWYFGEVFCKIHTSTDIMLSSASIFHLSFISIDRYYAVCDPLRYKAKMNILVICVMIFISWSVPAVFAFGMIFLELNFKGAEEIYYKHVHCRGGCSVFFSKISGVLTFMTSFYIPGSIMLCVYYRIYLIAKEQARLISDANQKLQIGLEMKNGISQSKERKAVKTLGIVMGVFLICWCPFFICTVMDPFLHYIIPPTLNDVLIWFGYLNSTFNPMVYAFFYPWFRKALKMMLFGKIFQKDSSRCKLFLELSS
One may read the inhibition as the relative decrease from the control value, in per cent. On to `COc1ccccc1NC(=O)/C=C/C(N)=O`, for which the inhibition was -1.16%.

Regarding `O=C(CN1CCCSc2ccccc21)N1CCN(S(=O)(=O)c2ccccc2)CC1`, the inhibition is 18.8%.

For `O=C1C(=O)N(CCCN2CCOCC2)C(c2ccc([N+](=O)[O-])cc2)/C1=C(\O)c1ccc2c(c1)OCCO2` (configuration not stated), the inhibition was 6.85%. Then `CN(C)S(=O)(=O)c1ccc(C(=O)NCCN=C2NS(=O)(=O)c3ccccc32)cc1`, with -8.85%; and `COc1ccc(CNC(=O)C(c2ccc(O)cc2)N(Cc2ccco2)C(=O)c2snc(C(N)=O)c2N)cc1` (configuration not stated), with 65% (active). Then `Cc1nc2nc(SCC(=O)c3ccccc3)[nH]c2cc1Br`, with -5.84%; and `COc1ccc(CN(C)C(=O)c2cc(-c3ccc(C)cc3C)nc3ccccc23)c(OC)c1OC`, with 72.6% (active); and `CCCCNC(=O)C[C@@H]1C[C@@]2(C(=O)OC)CC(C)(C)CC=C2N(Cc2ccco2)C1=O`, with -0.44%.

For the compound `Fc1ccc(NC(=S)N2CCc3[nH]c4ccccc4c3C2)cc1`, the inhibition is 60.8% (active). Regarding `Cc1nnsc1S(=O)(=O)Cc1ccccc1Cl`, the inhibition is -3.1%.

As for `COCCCNC(=O)C[C@H]1C[C@@]2(C(=O)OC)C(=C[C@H](C(C)(C)C)O[C@@H]2C)N(Cc2ccc3c(c2)OCO3)C1=O`, the inhibition is -10.8%. Then `COc1ccc(C(=O)Nc2cccc(/C=C(/CCC(=O)O)c3nc4ccccc4s3)c2)cc1`, with 57.2% (active); and `COc1ccc(CCNc2nc(C)cc(C)n2)cc1OC`, with -1.79%; and `COc1ccc(Cl)cc1NC(=O)CN(C)C(=O)c1ccc2n[nH]nc2c1`, with -6.92%.

In the case of `Cc1ccc(C)c(OCCC(=O)OCC(=O)NC(=O)NCc2ccccc2)c1`, the inhibition was -20.1%.

For `CC(C)(C)OC(=O)N1CCC(NC(=O)c2[nH]cnc2C(=O)N[C@@H](Cc2ccccc2)C(=O)OCc2ccccc2)CC1`, the inhibition is 35.6%.

With `S=C(Nc1cccc(Br)c1)N1CCn2cccc2C1c1cccnc1` (configuration not stated), the inhibition was -5.72%. Then `C=CCN=C1NC(c2ccccc2)C(C(=O)OC)=C(C)N1Cc1ccc(C(F)(F)F)cc1` (configuration not stated), with 31.4%. `CN(CC(=O)Nc1c(Cl)cccc1Cl)C(=O)CNC(=O)C1CCCCC1`: the inhibition is -8.13%. Then `CC1(C)OC(=O)C2=C(CC(CCc3ccccc3)OC2c2ccc(Cl)cc2)O1` (configuration not stated), with 18.9%. Then `COc1ccc(-c2nn(-c3ccccc3)cc2C(=O)Nc2nccs2)cc1OC`, with 71.3% (active); and `O=C(c1cc(-c2ccc(Cl)s2)nc2ccccc12)N1CCOCC1`, with 23.2%; and `COCc1cc(=O)[nH]c(SC)n1`, with -6.85%. Then `C=CC[C@H](CC(=O)N(CCO)Cc1ccccc1)C(=O)N[C@@H](COC(=O)[C@@H](CC=C)Cc1ccc(F)cc1)Cc1ccccc1`, with 61.4% (active). Consider `Oc1ccccc1C=NC1CCCCC1N=Cc1ccccc1O` (configuration not stated), for which the inhibition was 0.73%.

Consider `O=C(N/C(=C\c1ccc([N+](=O)[O-])cc1)C(=O)N1CCCCC1)c1ccco1`, for which the inhibition was 9.56%. Then `CSc1ccc(S(=O)(=O)N2CCC(C(=O)NCc3ccncc3)CC2)cc1`, with -9.01%; and `Cc1cc(OC(=O)NCCc2ccc(F)cc2)ccc1F`, with -10.5%. Then `O=C(c1ccc(C(F)(F)F)cc1)N1CCC(=O)N([C@H](COCc2ccccc2)Cc2ccccc2)CC1`, with 14.8%. As to `CCn1c(/C=C/Nc2ccccc2)[n+](CC)c2ccc(C(=O)OCC(F)(F)F)cc21`, the inhibition was -27.5%. Then `CC(=O)c1ccc(N2CCN(C(=O)c3ccc4nc[nH]c4c3)CC2)cc1`, with -29.8%; and `CC(=O)c1ccc(NC(=O)c2cc(-c3cccs3)on2)cc1`, with 5.25%; and `CCn1c(COc2c(C)cccc2C)nnc1SCc1nc2ccccc2c(=O)[nH]1`, with 2.03%. `COC(=O)[C@]12CCCCC=C1N(Cc1ccco1)C(=O)[C@H](CC(=O)NCCCCc1ccccc1)C2`: the inhibition is 12.7%.

Regarding `CCCCCCN1CCN(C2CN(Cc3cn(Cc4ccc(F)cc4)nn3)S(=O)(=O)C2)CC1` (configuration not stated), the inhibition is -26.8%. With `O=C(COC(=O)c1ccc(S(=O)(=O)N2CCc3ccccc3C2)cc1)NC(=O)NCc1ccco1`, the inhibition is 0.28%. Then `COc1ccc(CCNc2ncnc3nc[nH]c23)cc1OC`, with 42.1%.

In the case of `CC(C)n1ncc2c(C(=O)NCc3ccccc3CN(C)C)cc(C3CC3)nc21`, the inhibition is -19.6%.

Take `COc1ccccc1CCn1cnc(-c2ccccc2)c1C(C)C`: the inhibition is 20%.

`CC(c1ccccc1)n1c(NCCCn2ccnc2)nc2c1c(=O)[nH]c(=O)n2C` (configuration not stated): the inhibition is 10.8%. Then `CS(=O)(=O)c1ccc(-c2nnn(CC(=O)Nc3ccc4c(c3)OCCO4)n2)cc1`, with 21%; and `COc1ccc(N2CCN(C(=O)COC(=O)c3cccc(S(=O)(=O)Nc4ccccc4OC)c3)CC2)cc1`, with 21.7%; and `CC(C)N(Cc1ccccc1)C(=O)COC(=O)c1ccccc1SCC(=O)N1CCCC1`, with 64% (active).

Regarding `COc1ccc(S(=O)(=O)N2CCCC(C(=O)Nc3ccc(NC(=O)c4ccccn4)cc3)C2)cc1` (configuration not stated), the inhibition is 63% (active). Then `Cc1nc(SCC(=O)c2ccccc2)c([N+](=O)[O-])[nH]1`, with 8.14%; and `CC(=O)c1c(C)[nH]c(C(=O)COC(=O)c2cccc(S(=O)(=O)N(C)c3ccccc3)c2)c1C`, with 81.8% (active). Then `Cc1cccc(NC(=S)NCCc2ccc(Cl)cc2)c1C`, with -16.5%. With `COc1ccc(OC)c(CNC(=O)Cn2nc(C)c3c(C)n(-c4ccc(C)cc4)nc3c2=O)c1`, the inhibition is -15.7%.

Take `CCC(C(=O)OCC(=O)Nc1ccccc1-c1ccccc1)c1ccccc1` (configuration not stated): the inhibition is 36.7%. Then `CCC1(C)COC(c2ccc(OC)c(OC)c2)OC1` (configuration not stated), with -18.6%; and `COc1cccc(CNc2nc(NCc3cccs3)nc3ccsc23)c1`, with 76.6% (active); and `O=C(Nc1ccccc1)N1CCN(C2c3ccccc3-c3ccccc32)CC1`, with 3.75%. Turning to `C=CCNC(=O)c1cc2nc(C3CC3)cc(C(F)F)n2n1`, the inhibition was 7.57%. Take `COCCNC(=S)Nc1cc(S(=O)(=O)N2CCOCC2)ccc1N1CCCCC1`: the inhibition is -23.6%. Then `CC1Cc2[nH][nH]c(=O)c2C(C2CC2)O1` (configuration not stated), with -0.95%; and `O=C(C1CCCN(S(=O)(=O)c2ccccc2)C1)N1CCN(c2ccc(F)cc2)CC1` (configuration not stated), with -6.96%. Then `COc1ccc(CCNC(=O)c2ccc(CS(=O)(=O)c3ccc(Br)cc3)o2)cc1OC`, with 77.3% (active); and `CCOC(=O)C(C)N(c1ccccc1Cl)S(C)(=O)=O` (configuration not stated), with -3.03%. Then `CCOC(=O)[C@]12CCCC=C1N(CCC1=CCCCC1)C(=O)[C@H](CC(=O)N1CCCCC1)C2`, with -49.4%; and `O=C(Nc1ccc(C2CC2(Cl)Cl)cc1)c1cccc([N+](=O)[O-])c1` (configuration not stated), with 49.6% (active); and `CCCC(C)NC(=O)C1CCN(C(=O)C2CC(=O)N(c3ccc(C)cc3)C2)CC1` (configuration not stated), with 3.73%.

As for `CC(C)(C)NC(=O)c1cccc(NC(=O)Cc2ccc(Br)cc2)c1`, the inhibition was -5.95%. As to `CSCCC(NC(=O)COc1ccccc1)C(=O)OCC(=O)c1cc2ccccc2o1` (configuration not stated), the inhibition is 50% (active). Then `CCCCCCCCN1C(=O)[C@H](CC(=O)NCc2cccc3ccccc23)C[C@@]2(C(=O)OC)CCCCC=C12`, with 2.1%; and `CCOc1ccc(CNC(=O)CCC(=O)N2CCSc3ccccc32)cc1`, with -0.53%. Then `O=C(NCc1ccccc1)C(c1ccc(F)cc1)N1CCN(C(=O)C2CCCO2)CC1` (configuration not stated), with -21.5%; and `CC(=O)N1CCN(C(=O)c2cc(-c3ccc(Cl)s3)nc3ccccc23)CC1`, with 52% (active). Then `Cc1onc(-c2ccccc2Cl)c1C(=O)OCc1nnc(-c2ccccc2)o1`, with 14.8%. `Cc1ccccc1OCC(=O)Nc1ccc(N2CCN(C(=O)C(C)C)CC2)c(Cl)c1`: the inhibition is 51.1% (active).

Regarding `COc1ccc(NC(=O)c2cc(-c3cc(OC)c(OC)c(OC)c3)nc3ccccc23)c(OC)c1`, the inhibition is 3.05%. Then `O=C(CSc1nc(-c2ccco2)cc(C(F)(F)F)n1)NCc1cccs1`, with 58.2% (active); and `CCCCn1c(SCc2ncc(-c3ccccc3)o2)nc2cc(S(N)(=O)=O)ccc21`, with 63.4% (active).

For `O=C(N[C@H](Cc1ccccc1)C(=O)N1CCCN(Cc2cccs2)CC1)[C@H]1O[C@@H](n2ccc(=O)[nH]c2=O)[C@H](O)[C@@H]1O`, the inhibition is -9.92%. Then `O=C(N/N=C/c1ccccc1O)/C(=C/c1ccccc1)CCO`, with 12.2%; and `C=CCC[C@H](Cc1ccc(F)cc1)C(=O)OC[C@@H](NC(=O)[C@@H](CC=C)CC(=O)N[C@H](CO)Cc1ccccc1)C(C)(C)C`, with 37.2%; and `COc1ccc(CN(C)C(=O)Cc2ccsc2)c(OC)c1OC`, with -26.8%. On to `COC(=O)c1cc2c(c3c4cc(F)ccc4n(S(=O)(=O)c4ccccc4)c13)C(=O)N(Cc1ccccc1OC)C2`, for which the inhibition was -0.96%. On to `COc1cc(NC(=O)c2cc(-c3ccc(F)cc3OC(C)C)n[nH]2)cc(OC)c1OC`, for which the inhibition was 47.6%. In the case of `O=C(NCCCN1CCOCC1)c1cn(-c2ccccc2)nc1-c1ccc(F)cc1`, the inhibition was 3.41%.

On to `Cc1c(C(=O)NCCCc2ccccc2)cccc1[N+](=O)[O-]`, for which the inhibition was 1.14%.

`CCOc1ccc(NC(=O)N(CC(C)C)CC(C)C)cc1`: the inhibition was -6.6%. On to `CCCCC(=O)NNC(=S)NC(=O)C(c1ccccc1)c1ccccc1`, for which the inhibition was 106% (active).
